# Most compounds without a hit are left out; they make up all but 2.2% or so of the library.
# HDAC3 inh = inhibitors of human histone deacetylase 3. O15379. recombinant HDAC3, fluorogenic peptide/trypsin coupled, fluorescence. inhibition, % at 8.3 µM. actives 0.15% (n = 320,000); in the data active means inhibition above about 26%, passing the limit was not always enough; inconclusive means no clear call, values can overlap the other calls
# Target sequence (O15379 whole entry, looked up): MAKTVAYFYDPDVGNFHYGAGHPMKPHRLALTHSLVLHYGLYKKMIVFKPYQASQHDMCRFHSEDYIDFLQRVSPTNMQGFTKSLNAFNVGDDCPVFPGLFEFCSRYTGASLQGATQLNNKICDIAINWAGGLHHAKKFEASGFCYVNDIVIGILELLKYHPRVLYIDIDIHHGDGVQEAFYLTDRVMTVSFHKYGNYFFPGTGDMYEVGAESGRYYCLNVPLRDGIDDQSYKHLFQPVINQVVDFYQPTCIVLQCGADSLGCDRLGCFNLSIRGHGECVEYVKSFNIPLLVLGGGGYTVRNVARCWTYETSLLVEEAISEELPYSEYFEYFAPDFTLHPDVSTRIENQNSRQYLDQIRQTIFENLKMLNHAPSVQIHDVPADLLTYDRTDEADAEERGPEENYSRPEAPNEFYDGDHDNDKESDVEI
# T cruzi inh = T. cruzi replication inhibition | actives 1.4% (n = 300,000) | inhibition, % (test concentration not listed) | T. cruzi beta-gal in NIH3T3, luminescence, 90 h;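 active means mean inhibition across valid replicates above about 55%, limit read from the data; inconclusive means mean below that limit but half or more replicates reach it; inactive means mean below it, under half of replicates reach it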;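 further: signal also drops with host cell toxicity which is not excluded here; 0% = plate median of DMSO wells and 100% = zero luminescence signal; higher percent means less beta-gal luminescence so fewer parasites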
#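 assay system = mouse NIH/3T3 fibroblasts infected with β-gal-expressing T. cruzi Tulahuen C4 | input = 5,000 NIH/3T3 host cells per well | buffer or medium = DMEM plus 2% FBS | timing = 3 h host attachment, then at least 90 h co-culture | measured by = GalScreen luminescence, 60 min | evaluation = luminescence reflecting intracellular parasite burden, expressed as percent inhibition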
# PolyA inhibitor = yeast polyadenylation inhibition; S. cerevisiae SKY197-pL101 polyadenylation reporter, beta-gal luminescence; efflux-impaired pdr1/pdr3 knockout yeast; score 100 = 6 SD above DMSO; activity score, % at 12 µM; actives 0.02% (n = 300,000); AID 1875;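 active means lowest replicate activity score at least 50, where 100 means six control SD above control mean; inconclusive means lowest score under 50 but half or more replicates reach 50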;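 further: yeast exposed to compound for 9 h at 30 °C; higher score means more reporter readthrough which indicates perturbed polyadenylation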
# Efflux pump inh = blocks antifungal efflux pumps in multiplex yeast assay; S. cerevisiae Candida pump triplex, Nile Red efflux; inhibition, % at 10 µM; actives 0.44% (n = 330,000);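 active means plate passing quality check with inhibition over a set limit, or well fluorescence over plate mean plus 4 SD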;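 further: Nile Red retained in pooled yeast measured as flow cytometry median fluorescence; 0% = buffer negative control and 100% = Enniatin B positive control; higher means more Nile Red kept so more efflux inhibition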
# AI-2 QS modul = Vibrio harveyi AI-2 quorum sensing modulation; Vibrio harveyi JMH597 AI-2 luminescence/OD600 ratio, 9 h; hits give low values; strain lacks LuxN and CqsS sensors; 0 = neutral-control median; activity change, % at 7.5 µM; actives 0.4% (n = 300,000); in the data active means activity change below about -75%, passing the limit was not always enough; inconclusive means no clear call, values can overlap the other calls;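 further: luminescence divided by OD600 gain over 9 h not by final OD600 alone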
# Yeast cmpd fluor = counter-screen for efflux pump inhibitors: compound fluorescence; S. cerevisiae AD/pABC3, flow cytometry; fluorescence ratio to DMSO, % at 10 µM; shares compounds with Efflux pump inh; actives 4% (n = 1,700);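 active means fluorescence ratio to DMSO above its plate's cutoff, the plate mean ratio plus 5 SD, cut at about 210% in these data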;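 further: unstained yeast with no Nile Red so the signal is compound autofluorescence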
# CaMdr1 efflux inh = blocks the Candida albicans Mdr1 efflux pump in yeast; shares compounds with Efflux pump inh; S. cerevisiae AD/CaMDR1, Nile Red efflux, flow cytometry; inhibition, % at 10 µM; actives 1% (n = 1,700); AID 588518; in the data active means inhibition above about 26%;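 further: 0% = DMSO vehicle and 100% = reference inhibitor; higher means more Nile Red retained so more efflux inhibition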
# CaCdr2 efflux inh = inhibitors of Candida albicans Cdr2 efflux pump | actives 4% (n = 1,700) | shares compounds with Efflux pump inh | Nile Red retention ratio vs DMSO, % at 10 µM | S. cerevisiae AD/CaCDR2, Nile Red retention, flow cytometry; in the data active means Nile Red retention ratio vs DMSO above about 190%;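 further: higher ratio means more blocking of Cdr2 efflux of the dye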
# Cdr1 pump inh = blocks the Candida albicans Cdr1 efflux pump in yeast. shares compounds with Efflux pump inh. S. cerevisiae AD/CaCDR1, Nile Red efflux, flow cytometry. inhibition, % at 10 µM. actives 1% (n = 1,700);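 active means inhibition above the screen-wide mean plus twice its standard deviation, cut at about 32% in these data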
# * marks the source's active call; other numbers are inactive results; ? = inconclusive; · = no result shown; + = active, no number; ! = a repeat was not active.
SMILES,HDAC3 inh,T cruzi inh,PolyA inhibitor,Efflux pump inh,AI-2 QS modul,Yeast cmpd fluor,CaMdr1 efflux inh,CaCdr2 efflux inh,Cdr1 pump inh
COc1cccc(CNC(=O)CCS(=O)(=O)c2ccccc2Cl)c1,10,·,·,0,·,·,·,·,·
O=C(CCSc1ccccc1)Nc1ccccc1C(=O)N1CCCC1,0,0,1,9.6*,14,100,0,102,0
COc1ccc(NC(=O)CN2C(=O)NC3(CCCc4ccccc43)C2=O)c(OC)c1 (configuration not stated),-1,·,·,0,·,·,·,·,·
CCn1ncc(Br)c1C(=O)Nc1sc2c(c1C(N)=O)CCC2,-4,16,-11,0,13,94,0,100,0
COc1ccccc1CNC(=O)C(=O)NCC1OCCN1S(=O)(=O)c1ccc(Br)cc1 (configuration not stated),0,?,4,1,22,110,0,110,0
CN1CCN(c2oc(-c3ccccc3)nc2S(=O)(=O)c2ccc(Br)cc2)CC1,-2,23,6,0,37,·,·,·,·
COc1ccc2sc(N(CCCN(C)C)C(=O)c3ccc(S(=O)(=O)N4CCCC4)cc3)nc2c1,2,45,-10,0,1,·,·,·,·
COc1cc(/C=C2\N=C(C)OC2=O)cc(Cl)c1OC(C)=O,3,-7,26,0,5,·,·,·,·
Cc1ccc(-n2c(=O)[nH]c3c(C(N)=O)nc(-c4ccc(C)o4)nc32)cc1,7,5,-6,0,28,99,0,93,0
Cc1nc(NC(=S)NC(=O)c2ccco2)sc1C(=O)N(C)C,-5,-4,-3,5.7*,8,79,0,100,0
COC(=O)c1nn(-c2ccc(OC)cc2)c(=O)cc1Sc1ccc(C)cc1,2,-9,-6,0,-3,·,·,·,·
Cc1ccc(-c2nc(CN3CCCCC3)cc(CN3CCCCC3)c2O)cc1,-37,2,7,0,-1,·,·,·,·
CCOC(=O)C(NC(=O)CC)(Nc1ccccc1)C(F)(F)F (configuration not stated),6,-6,2,5.5*,4,93,0,94,0
O=S(=O)(c1cccc2nonc12)N1CCN(c2ccccc2F)CC1,-6,-10,-15,1.1*,-2,98,0,101,0
O=C(O)c1ccc(-c2ccc(/C=c3/sc4nc5ccccc5n4c3=O)o2)cc1Cl,10,-11,15,0.8*,26,103,0,148,0
O=C(c1ccc(S(=O)(=O)NCC2CCCO2)cc1)N1CCN(c2cccc(Cl)c2)CC1 (configuration not stated),·,6,13,·,4,·,·,·,·
CCSc1nnc(NC(NC(C)=O)(C(F)(F)F)C(F)(F)F)s1,-1,-9,14,14*,7,117,1,131,1
Cc1ccccc1CN1CCC(n2nccc2NC(=O)CCCc2ccccc2)CC1,2,3,9,1.5*,27,88,0,93,-1
COc1ccccc1CC(=O)NC(=O)c1ccccc1O,-28,-16,4,3.0*,71,104,0,104,0
CSc1ccc(CN(C)CC(=O)Nc2cccc(Br)c2)cc1,-1,-3,-7,9.7*,-9,112,0,106,0
CCOC(=O)NC(=O)c1cn(CCN(C)C)c(=O)[nH]c1=O,-10,-1,23,0,38,·,·,·,·
Cc1cccc(N2CCN(C(=O)c3ccc(NS(=O)(=O)c4c(C)noc4C)cc3)CC2)c1C,7,29,-5,0.5*,-3,97,0,110,0
Nc1c(C(=O)CSc2nc3ccccc3o2)c(=O)[nH]c(=O)n1C1CC1,-3,·,·,0,·,·,·,·,·
NS(=O)(=O)c1ccc(CCNC(=O)Nc2ccc(Cl)c(Cl)c2)cc1,1,-1,-14,1.4*,13,183,0,101,0
CCOc1ccc(CNC(=O)Cn2nc(C)c3c(C)n(-c4ccc(C)cc4)nc3c2=O)cc1,?,13,18,0,21,100,0,109,0
SMILES,HDAC3 inh,T cruzi inh,PolyA inhibitor,Efflux pump inh,AI-2 QS modul,Yeast cmpd fluor,CaMdr1 efflux inh,CaCdr2 efflux inh,Cdr1 pump inh
NC(=O)c1c(NC(=O)Cn2cnc([N+](=O)[O-])n2)sc2c1CCCC2,0,51,7,0,-6,·,·,·,·
Cc1cccc(-c2nc(S(=O)(=O)c3ccc(F)cc3)c(NCCCN3CCOCC3)o2)c1,9,-3,-3,7.4*,30,94,0,91,0
Cc1c(Cl)c([N+](=O)[O-])nn1CCCC(=O)N1CCN(c2ccccc2)CC1,0,31,-6,0,18,·,·,·,·
O=C(OCc1ccccc1)c1ccc(Br)o1,1,-10,-8,1.1*,8,100,0,116,0
COc1ccc(CN(C)C(=O)c2cccc(NS(=O)(=O)c3ccccc3)c2)cc1F,-1,-6,24,0,11,·,·,·,·
Cc1ccc2c(c1)sc1nc(=O)ccn12,5,-13,15,0,·,·,·,·,·
COc1ccccc1-c1sc2ccccc2c1-c1ccc(OCCN2CCOCC2)cc1,·,·,·,0,·,109,0,100,0
Cc1ccc2c(c1)CCCN2C(=O)C1CCCO1 (configuration not stated),-6,-16,-5,14*,-12,103,0,100,0
Cc1nn(C)cc1S(=O)(=O)NCc1ccccc1Cl,17,-16,-9,0,4,·,·,·,·
CCOC(=O)N1CCC(N2CCCC(C(=O)c3cc(C)c(OC)c(C)c3)C2)CC1 (configuration not stated),4,47,6,0,9,·,·,·,·
Cc1cccc(NC(=O)CSc2nc3ccc(N4C(=O)c5ccccc5C4=O)cc3s2)c1C,3,-3,-16,-4,0,·,·,·,·
CCn1cc(CNC(=O)c2cccc([N+](=O)[O-])c2)c(C)n1,-3,-6,-12,11*,-24,101,0,107,0
CC(C)c1ccccc1-n1c(SCc2cc(=O)oc3ccc4ccccc4c23)nnc1-c1cccnc1,9,14,18,15*,0,103,0,98,0
CCCCCCCCCCCCCCCCn1cc[n+](C)c1,?,67*,-70,2.7*!,?,100,0,110,0
Nc1nonc1-n1nnc(C(=O)N/N=C/c2cccc(Cl)c2)c1-c1cccs1,3,6,-14,0,23,·,·,·,·
CC1(C)CC(=O)C2=C(C1)NC(SCC(=O)Nc1ccccc1)=C(C#N)C21CCCCC1,10,28,4,0,8,·,·,·,·

# Bioassay records (PubChem)
